We go through twelve compounds from ChEMBL document CHEMBL1122309 (J Med Chem, 1983).

Series [1] has as its target T1, Cholesterol side-chain cleavage enzyme, mitochondrial (Bos taurus, UniProt P00189).
T1 sequence (P00189 whole entry): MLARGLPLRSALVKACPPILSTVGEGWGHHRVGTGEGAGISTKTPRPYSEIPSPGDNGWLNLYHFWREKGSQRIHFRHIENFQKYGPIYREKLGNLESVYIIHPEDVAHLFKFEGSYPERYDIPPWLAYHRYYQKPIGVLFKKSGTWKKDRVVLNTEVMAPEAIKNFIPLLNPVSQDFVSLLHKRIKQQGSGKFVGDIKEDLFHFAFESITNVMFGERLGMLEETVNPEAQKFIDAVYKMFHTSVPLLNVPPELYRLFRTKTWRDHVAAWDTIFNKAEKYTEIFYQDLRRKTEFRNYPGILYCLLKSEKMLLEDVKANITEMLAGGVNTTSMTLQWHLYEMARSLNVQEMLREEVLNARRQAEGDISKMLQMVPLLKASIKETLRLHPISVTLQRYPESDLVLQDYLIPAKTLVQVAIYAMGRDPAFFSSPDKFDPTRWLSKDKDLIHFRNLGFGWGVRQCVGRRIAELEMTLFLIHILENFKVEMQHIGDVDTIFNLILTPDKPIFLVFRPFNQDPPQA
As to the kind of experiment: Inhibition of bovine cholesterol side-chain cleavage desmolase, cytochrome P450 11A1; none. As to conditions: cattle; call rule not given here. In short, it runs like this: (§1)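 Enzyme source was the mitochondrial fraction of bovine adrenal cortex, stored at -70 °C. Substrate [14C]cholesterol; [14C]isocaproic acid released was measured. Inhibitors were added in 10 μL ethanol (ethanol alone in controls) to a 1.0 mL assay and preincubated 5 min at 30 °C. The reaction was started with 1 mg mitochondrial protein and sampled at 2, 4 and 6 min. Result given as % of control rate; apparent Ki from Lineweaver-Burk plots.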

The target of a further series is T2, Aromatase (Homo sapiens, UniProt P11511).
T2 sequence (P11511 whole entry): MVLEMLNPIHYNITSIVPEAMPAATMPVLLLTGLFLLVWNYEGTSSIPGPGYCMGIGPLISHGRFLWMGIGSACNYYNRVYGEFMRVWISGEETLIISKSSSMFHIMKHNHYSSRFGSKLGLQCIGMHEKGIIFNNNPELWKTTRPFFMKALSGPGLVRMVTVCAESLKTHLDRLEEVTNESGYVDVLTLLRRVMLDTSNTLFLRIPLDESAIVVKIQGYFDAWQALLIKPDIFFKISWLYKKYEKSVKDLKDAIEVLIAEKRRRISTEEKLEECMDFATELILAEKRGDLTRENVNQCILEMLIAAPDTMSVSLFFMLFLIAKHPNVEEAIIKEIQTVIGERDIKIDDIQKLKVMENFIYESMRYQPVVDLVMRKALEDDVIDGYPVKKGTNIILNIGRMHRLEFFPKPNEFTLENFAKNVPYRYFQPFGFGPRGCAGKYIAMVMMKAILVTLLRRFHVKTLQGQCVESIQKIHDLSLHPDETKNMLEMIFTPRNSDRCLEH
As to the kind of experiment: Inhibition of human placental aromatase Cytochrome P450 19A1; none.

Series [2] has as its target T1, Cholesterol side-chain cleavage enzyme, mitochondrial. The series can be described thus: (§2) Inhibition of bovine cholesterol side-chain cleavage desmolase, cytochrome P450 11A1. Further details: concentration or dose not given beside the values. To be noted: cattle. In short, it runs like this: as §1
For series [3] the target is unchanged. The description is as §2. As to conditions: cattle. In a few lines: as §1

As for `CCC1(c2ccc(O)cc2)CCC(=O)NC1=O` (stereo not drawn) [P-HYDROXYGLUTETHIMIDE], the Inhibition result (in series [1]; on Aromatase) was “Not Active” each time. As to `CCC1(c2ccc(O)c(N)c2)CCC(=O)NC1=O` (stereo not drawn), the Inhibition (commonly the change of the read-out against control, counted positive when it falls) was 35% in series [2] and “Not Active” at Aromatase.

In series [2], `CCC1(c2ccc([N+](=O)[O-])cc2)CCC(=O)NC1=O` (stereo not drawn) [4-NITROGLUTETHIMIDE] showed an Inhibition of 20%. `CCC1(c2ccccc2)CCC(=O)NC1=O` (stereo not drawn) [GLUTETHIMIDE]: the Inhibition result (in series [1]; on Aromatase) was “Not Active” each time. Turning to `CCC1(c2ccc(NC(C)=O)cc2)CCC(=O)NC1=O` (stereo not drawn), the Inhibition entry (in series [1]; at Aromatase) was “Not Active” in each case.

Turning to `CCC1(c2ccc(N)c(O)c2)CCC(=O)NC1=O` (stereo not drawn), the Inhibition entry (in series [1]; on Aromatase) was “Not Active” in each case. For the compound `CCC1(c2ccc(O)c([N+](=O)[O-])c2)CCC(=O)NC1=O` (stereo not drawn), the Inhibition result (in series [1]; on Aromatase) was “Not Active” throughout. As for `CCC1(c2ccc(N)cc2)CC(N)C(=O)NC1=O` (stereo not drawn), the Inhibition in series [2] worked out at 45%. In the case of `CCC1(c2cccc(N)c2)CCC(=O)NC1=O` (stereo not drawn), the Inhibition in series [3] came to 13%. With `CCC1(c2ccc(NC=O)cc2)CCC(=O)NC1=O` (stereo not drawn), the Inhibition in series [2] worked out at 12%. On the same count and under the same terms, the value for `CCC1(c2ccc(N)cc2)CCC(=O)NC1=O` (stereo not drawn) [AMINOGLUTETHIMIDE] was 85%. The same measure, in the same setting: with `CCC1(c2ccc(N)cc2)CCC(=O)N(N)C1=O` (stereo not drawn) the figure was 50%.
